Values joined by “and” are separate entries in the source; they are usually repeats but may differ in a detail not shown here. Identical values can stand only once.
Legend:
[1] = test system: T. cruzi Talahuen strain intracellular amastigotes; test: Anti-T. cruzi in vitro assay in intracellular amastigotes; assay type: cell-based, Trypanosoma cruzi; details: for SI (selectivity index = LC50/EC50): LC50 U-937 / EC50 T. cruzi; for antitrypanosomal activity class: classified by EC50 in μg/mL
[2] = In vitro cytotoxicity in U-937 cells; assay type: cell-based; details: human, U-937 cells (non-infected)
Outline: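 Non-infected U-937 cells at 10^5 cells/mL were mixed 1:1 with compound solutions at 200, 50, 12.5 and 3.125 µg/mL, alongside benznidazole, and held 72 h at 37 °C. MTT was added for 3 h, then formazan was dissolved in isopropanol/SDS and read at 570 nm. Viability was expressed versus unexposed cells, mortality as 100 − %viability, and LC50 was obtained by probit analysis.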

[3] = test system: T. cruzi strain HA trypomastigotes; details: ref Garcia et al. 2010; cited from earlier work
[4] = test system: T. cruzi blood trypomastigotes (Talahuen strain); test: In vivo therapeutic response in BALB/c mice infected with T. cruzi; design: species or system Mus musculus (BALB/c mice); details: at the end of treatment
Outline: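 BALB/c mice were inoculated intraperitoneally with 100 blood trypomastigotes of the Tulahuen β-gal strain taken from donor mice. From the first day of parasitaemia, seven groups (n = 6) were dosed orally at 100 mg/kg/day for 25 days with test compound, benznidazole or nothing. Parasitaemia per 0.1 mL blood was counted by hematocrit at TD0, TD25 and PTD30/60/90. Reduction was calculated per mouse against pre-treatment parasitaemia. Mice negative in all tests were scored cured.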

Compound	SI (selectivity index = LC50/EC50) [1]	antitrypanosomal activity class [1]	CC50 at 72 h [2]	inhibition of the presence of the parasite [3] [%]	mice cured [4] [%]	parasitaemia status ([4]; 100 mg/kg/day)
COc1cc(/C=C/c2ccc3cccc(OC(C)=O)c3n2)ccc1OC(C)=O [Compound 3h, (E)-2-(4-Acetoxy-3-methoxystyryl)quinolin-8-yl acetate]	0.2	moderate (Moderate activity: 25 μg/mL > EC50 < 50 μg/mL)	5.9 µg/mL and 15.6 µM	–	–	–
COc1cccc(/C=C/c2ccc3ccccc3n2)c1OC [(E)-2-(2,3-dimetoxystyryl) quinoline]	–	–	–	34.1	–	–
CC(=O)Oc1ccc(/C=C/c2ccc3cccc(OC(C)=O)c3n2)c(OC(C)=O)c1 [Compound 3g, (E)-4-(2-(8-Acetoxyquinolin-2-yl)vinyl)-1,3-phenylene diacetate]	–	moderate (Moderate activity: 25 μg/mL > EC50 < 50 μg/mL)	6.9 µg/mL and 17.2 µM	–	–	–
O=C(Cn1ccnc1[N+](=O)[O-])NCc1ccccc1 [Benznidazol (BZ), Benznidazol, reference compound]	8.7	–	> 200 µg/mL and 491 µM	–	100	negative
